From ChEMBL document CHEMBL2034932, “2-Anilino-4-(benzimidazol-2-yl)pyrimidines--a multikinase inhibitor scaffold with antiproliferative activity toward cancer cell lines” (Eur J Med Chem, 2012) come the findings set out here.

Counter-ions that a name gives are not always drawn.

Assay [1] concerns SW-620. In words: Antiproliferative activity against human SW620 cells after 48 hrs by SRB assay. Type of assay: functional. To be noted: SW-620, 48 h. In outline: (§1)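 Run in the NCI screen of about 60 human tumour cell lines. Cells were exposed to compound for 48 h at five concentrations from 10^-8 to 10^-4 M, then fixed and stained for protein with sulforhodamine B. Absorbance was read at 515 nm. Percent growth was calculated from time-zero, untreated-control and treated readings, and replicate experiments were averaged.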
On the technique in general: In SRB staining, fixed cells bind dye roughly in proportion to their protein.

In assay [2] the test system is EKVX. In words: Antiproliferative activity against human EKVX cells after 48 hrs by SRB assay. Type of assay: functional. In outline:
as §1

In assay [3] the test system is MCF7. Kind of assay: Antiproliferative activity against human MCF7 cells after 48 hrs by SRB assay. It counts as functional. Particulars: MCF7, 48 h. In outline:
as §1

Assay [4] has as its system SNB-19. Kind of assay: Antiproliferative activity against human SNB19 cells after 48 hrs by SRB assay. Type of assay: functional. Particulars: SNB-19, 48 h. In outline:
as §1

Assay [5] deals with UACC-257. In words: Antiproliferative activity against human UACC257 cells after 48 hrs by SRB assay. It counts as functional. To be noted: UACC-257, 48 h. In outline: as §1
Assay [6] concerns CAKI-1. Kind of assay: Antiproliferative activity against human CAKI-1 cells after 48 hrs by SRB assay. Type of assay: functional. To be noted: CAKI-1, 48 h. In outline: as §1
Assay [7] concerns TK-10. In words: Antiproliferative activity against human TK10 cells after 48 hrs by SRB assay. Type of assay: functional. Particulars: TK-10, 48 h. In outline:
as §1

Assay [8] concerns MDA-MB-435. Kind of assay: Antiproliferative activity against human MDA-MB-435 cells after 48 hrs by SRB assay. Type of assay: functional. Particulars: MDA-MB-435, 48 h. In outline: as §1
The subject of assay [9] is HT-29. In words: Antiproliferative activity against human HT-29 cells after 48 hrs by SRB assay. It counts as functional. Particulars: HT-29, 48 h. In outline:
as §1

In assay [10] the test system is OVCAR-3. In words: Antiproliferative activity against human OVCAR3 cells after 48 hrs by SRB assay. Type of assay: functional. Particulars: OVCAR-3, 48 h. In outline:
as §1

Assay [11] has as its target RAC-alpha serine/threonine-protein kinase (Homo sapiens, UniProt P31749). In words: Inhibition of recombinant AKT1 using GSK3 as substrate assessed as inhibition of [33P]Phosphate incorporation into substrate after 80 mins by scintillation counting. In outline:
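Recombinant AKT1 was assayed radiometrically with [33P]-ATP (about 5×10^5 cpm/well) and GSK3(14-27) substrate at 2000 ng/50 µL. Buffer was 60 mM HEPES-NaOH pH 7.5 with 3 mM MgCl2 and 3 mM MnCl2, and compound was added in 10% DMSO. After 80 min at 30 °C the reaction was stopped with 2% phosphoric acid, washed with 0.9% NaCl and 33P incorporation counted by scintillation.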

In assay [12] the target is Aurora kinase B (Homo sapiens, UniProt Q96GD4). In words: Inhibition of recombinant Aurora B using tetra(LRRWSLG) as substrate assessed as inhibition of [33P]Phosphate incorporation into substrate after 80 mins by scintillation counting.
The target of assay [13] is Focal adhesion kinase 1 (Homo sapiens, UniProt Q05397). In words: Inhibition of recombinant FAK using poly(Glu,Tyr)4 as substrate assessed as inhibition of [33P]Phosphate incorporation into substrate after 80 mins by scintillation counting.
For assay [14], the target named is Serine/threonine-protein kinase PLK1 (Homo sapiens, UniProt P53350). Kind of assay: Inhibition of recombinant PLK1 using RBERCHKtide as substrate assessed as inhibition of [33P]Phosphate incorporation into substrate after 80 mins by scintillation counting. In outline:
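PLK1 (recombinant) was phosphorylating RBER-CHKtide at 2000 ng/50 µL with [33P]-ATP (about 5×10^5 cpm/well). Buffer was 60 mM HEPES-NaOH pH 7.5 with 3 mM MgCl2 and 3 mM MnCl2. After 80 min at 30 °C, 2% phosphoric acid stopped the reaction and wells were washed with saline. Incorporated 33P was counted, with residual activity relative to enzyme-free and inhibitor-free controls.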

RAC-alpha serine/threonine-protein kinase, sequence (P31749 whole entry): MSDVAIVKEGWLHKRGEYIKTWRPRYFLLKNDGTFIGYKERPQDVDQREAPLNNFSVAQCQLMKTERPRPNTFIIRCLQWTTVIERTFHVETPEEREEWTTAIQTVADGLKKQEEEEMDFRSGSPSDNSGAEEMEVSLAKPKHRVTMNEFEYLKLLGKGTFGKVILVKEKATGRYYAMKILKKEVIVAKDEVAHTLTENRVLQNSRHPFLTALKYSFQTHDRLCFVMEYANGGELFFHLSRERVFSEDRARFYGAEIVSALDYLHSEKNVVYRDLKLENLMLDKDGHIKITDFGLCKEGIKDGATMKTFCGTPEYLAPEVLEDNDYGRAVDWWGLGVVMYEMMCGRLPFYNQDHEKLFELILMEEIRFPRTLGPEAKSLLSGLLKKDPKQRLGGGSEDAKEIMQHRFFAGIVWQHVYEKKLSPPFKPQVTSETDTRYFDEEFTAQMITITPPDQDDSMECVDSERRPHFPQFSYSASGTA
Aurora kinase B, sequence (Q96GD4 whole entry): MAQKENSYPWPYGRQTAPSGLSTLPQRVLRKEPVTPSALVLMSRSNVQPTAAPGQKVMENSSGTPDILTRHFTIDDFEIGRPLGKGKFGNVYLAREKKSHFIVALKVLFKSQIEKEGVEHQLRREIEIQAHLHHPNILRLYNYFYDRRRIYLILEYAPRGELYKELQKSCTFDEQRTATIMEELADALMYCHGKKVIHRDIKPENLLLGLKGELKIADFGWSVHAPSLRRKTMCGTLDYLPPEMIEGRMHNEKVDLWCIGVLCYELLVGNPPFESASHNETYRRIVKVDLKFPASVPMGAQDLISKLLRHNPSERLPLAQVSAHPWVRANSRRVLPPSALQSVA
Focal adhesion kinase 1, sequence (Q05397 whole entry): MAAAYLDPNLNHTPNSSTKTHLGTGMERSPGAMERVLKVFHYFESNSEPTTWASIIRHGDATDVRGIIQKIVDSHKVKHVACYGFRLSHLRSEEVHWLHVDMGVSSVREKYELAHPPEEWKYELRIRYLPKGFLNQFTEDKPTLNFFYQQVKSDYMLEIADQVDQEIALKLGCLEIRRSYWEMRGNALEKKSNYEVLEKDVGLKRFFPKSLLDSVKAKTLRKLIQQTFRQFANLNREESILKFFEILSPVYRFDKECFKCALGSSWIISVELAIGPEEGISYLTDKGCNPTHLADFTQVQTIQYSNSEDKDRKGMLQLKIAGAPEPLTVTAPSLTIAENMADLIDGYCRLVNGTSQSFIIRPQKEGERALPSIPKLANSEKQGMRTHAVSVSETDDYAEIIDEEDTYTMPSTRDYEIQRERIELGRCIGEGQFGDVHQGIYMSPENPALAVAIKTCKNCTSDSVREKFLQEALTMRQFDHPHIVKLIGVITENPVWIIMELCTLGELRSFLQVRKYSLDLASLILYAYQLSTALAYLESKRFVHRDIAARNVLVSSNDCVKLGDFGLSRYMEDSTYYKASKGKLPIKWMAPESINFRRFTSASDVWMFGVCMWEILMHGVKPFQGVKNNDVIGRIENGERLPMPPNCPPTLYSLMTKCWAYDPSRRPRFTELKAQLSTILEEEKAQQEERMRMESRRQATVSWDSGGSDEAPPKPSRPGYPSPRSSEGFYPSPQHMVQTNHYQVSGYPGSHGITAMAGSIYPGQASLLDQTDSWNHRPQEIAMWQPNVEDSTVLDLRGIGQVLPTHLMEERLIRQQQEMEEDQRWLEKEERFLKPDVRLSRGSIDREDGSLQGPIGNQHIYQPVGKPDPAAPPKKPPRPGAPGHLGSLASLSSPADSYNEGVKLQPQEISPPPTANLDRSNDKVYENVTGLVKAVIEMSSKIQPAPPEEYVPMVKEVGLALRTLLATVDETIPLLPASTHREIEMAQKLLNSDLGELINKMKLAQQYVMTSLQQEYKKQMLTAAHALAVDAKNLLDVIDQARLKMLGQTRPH
Serine/threonine-protein kinase PLK1, sequence (P53350 whole entry): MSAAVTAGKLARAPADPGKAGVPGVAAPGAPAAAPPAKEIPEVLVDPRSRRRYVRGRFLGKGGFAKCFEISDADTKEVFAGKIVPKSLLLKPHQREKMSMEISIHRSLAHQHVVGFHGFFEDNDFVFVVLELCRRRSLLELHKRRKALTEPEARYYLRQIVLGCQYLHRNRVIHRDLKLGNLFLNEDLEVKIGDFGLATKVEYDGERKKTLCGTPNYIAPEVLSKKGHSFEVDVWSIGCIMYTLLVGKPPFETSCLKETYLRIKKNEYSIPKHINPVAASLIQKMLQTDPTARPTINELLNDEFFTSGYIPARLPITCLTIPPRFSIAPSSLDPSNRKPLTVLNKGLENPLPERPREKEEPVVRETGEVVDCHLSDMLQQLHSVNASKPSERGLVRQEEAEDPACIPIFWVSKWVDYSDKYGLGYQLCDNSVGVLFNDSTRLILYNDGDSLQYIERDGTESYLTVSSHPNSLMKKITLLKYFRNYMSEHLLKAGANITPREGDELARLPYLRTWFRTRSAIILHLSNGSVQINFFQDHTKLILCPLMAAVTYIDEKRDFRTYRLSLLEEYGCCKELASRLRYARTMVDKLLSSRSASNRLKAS

For `CNC(=O)c1cc(Oc2ccc(NC(=O)Nc3ccc(Cl)c(C(F)(F)F)c3)cc2)ccn1` [SORAFENIB TOSYLATE], the GI50 (usually the concentration giving 50% growth inhibition) in [1] is 3.2 µM; in assay [2] it was 2.5 µM; in [3] it was 2.5 µM; in assay [4], 3.2 µM; in [5], 2 µM; in assay [6] it was 3.2 µM. For the same molecule, the GI50 in assay [7] stood at 5 µM; in [8], 2 µM; in [9] it was 2.5 µM; in assay [10], 3.2 µM.
In the case of `CCN(CC)CCNC(=O)c1c(C)[nH]c(/C=C2\C(=O)Nc3ccc(F)cc32)c1C` [SUNITINIB], the GI50 in assay [1] was 1.3 µM; in assay [2], 7.9 µM; in assay [3], 2 µM; in [4], 10 µM; in [5], 4 µM; in assay [6] it was 0.63 µM. For the same molecule, the GI50 in [7] was 6.3 µM; in assay [8] it was 2 µM; in [9] it was 1.6 µM; in assay [10], 3.2 µM.
Take `COc1ccc(Nc2ncc3c(n2)-c2ccccc2NC(=O)C3)cc1O`: the GI50 in [1] was determined as 0.44 µM; in [2], 4.1 µM; in [3], 0.79 µM; in assay [4], 21 µM; in [5] it was 19 µM; in assay [6], 0.15 µM. In addition, the GI50 came out at 4.1 µM in assay [7], 0.2 µM in assay [8], 3.4 µM in [9] and 0.55 µM in [10]. Moreover, the results for the IC50 in assay [11], in assay [12] and in assay [13] were > 100 µM, 3 µM and 0.64 µM, respectively.
Turning to `COc1ccc(Nc2nccc(-c3nc4ccccc4n3C)n2)cc1O`, the 50% growth inhibitory concentration (GI50) in assay [1] worked out at 0.62 µM; in [2], 17 µM; in assay [3], 0.47 µM; in assay [4], 10 µM; in assay [5] it was 5.5 µM; in [6], 0.86 µM. For the same molecule, the GI50 in assay [7] amounted to 26 µM; in assay [8], 0.19 µM; in assay [9], 27 µM; in assay [10], 0.93 µM. Also, the IC50 (commonly the concentration at which inhibition is half-maximal) in assay [11] was > 100 µM; in assay [12], 6 µM; in assay [14], 1.2 µM.
